Reference: publication PMC11964553 (Materials Today Bio, 2025)

Tests used:
[1] = Plasma pharmacokinetics in orthotopic 4T1 tumor-bearing mice; format: in vivo, BALB/c mice
[2] = Tissue quantification of Om and As in tumor; format: in vivo, BALB/c mice
Outline: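 Orthotopic 4T1-luc tumor-bearing female BALB/c mice were dosed i.v. with free drug combination or co-loaded liposome. Tumor and organs were collected at 1, 2, 4, 6, 8, 10, 12 and 24 h, weighed, and homogenized in cold methanol at 4 °C, then spun at 12,000 rpm for 10 min at 4 °C. The pellet was re-extracted with cold chloroform and the supernatants pooled. Parameters came from a non-compartmental model; n = 6.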

[3] = cited from earlier work

AUC ([1]; BALB/c, mouse, iv, 2 mg/kg)	Cmax ([1]; BALB/c, mouse, iv, 2 mg/kg)	MRT ([1]; BALB/c, mouse, iv, 2 mg/kg)	Tmax ([1]; BALB/c, mouse, iv, 2 mg/kg)	half-life ([1]; BALB/c, mouse, iv, 2 mg/kg)	AUC ([2]; BALB/c, mouse, iv, 2 mg/kg)	Cmax ([2]; BALB/c, mouse, iv, 2 mg/kg)	MRT ([2]; BALB/c, mouse, iv, 2 mg/kg)	Cmax of As in plasma ([1]; i.v. 2.0 mg/kg Om and 1.5 mg/kg As, 4T1 tumor-bearing mice, n = 6)	MRT of As in plasma ([1]; i.v., n = 6)	Tmax of As in plasma ([1]; i.v., n = 6)	t1/2 of As in plasma ([1]; i.v., n = 6)	AUC of As in plasma ([1]; time 0–24 h, i.v., n = 6)	Cmax of As in tumor ([2]; i.v., n = 6)	MRT of As in tumor ([2]; i.v., n = 6)	AUC of As in tumor ([2]; time 0–24 h, i.v., n = 6)	Structure (SMILES)	log partition coefficient (log P) [3]	Solubility [3]
1.01 ± 0.25 ng·h/mL	1.75 ± 0.31 ng/mL	2.12 ± 1.19 h	0.17 ± 0.01 h	5.66 ± 2.12 h	6.09 ± 3.96 ng·h/mL	0.92 ± 0.43 ng/mL	6.95 ± 2.83 h	–	–	–	–	–	–	–	–	O=C1CCC[C@@H]2[C@H]3CCC[N+]4([O-])CCC[C@@H](CN12)[C@@H]34 (stereo partly drawn) [Free Om, oxymatrine]	low	–
–	–	–	–	–	–	–	–	52.22 ± 9.04 ng/mL	1.73 ± 0.50 h	0.17 ± 0.01 h	1.73 ± 1.03 h	38.77 ± 12.39 ng·h/mL	0.64 ± 0.26 ng/mL	5.36 ± 2.05 h	6.04 ± 2.43 ng·h/mL	CC(C)(O)[C@@H]1CC[C@](C)([C@H]2[C@@H](O)C[C@@]3(C)[C@@H]4C[C@H](O[C@@H]5O[C@H](CO)[C@@H](O)[C@H](O)[C@H]5O)[C@H]5C(C)(C)[C@@H](O[C@@H]6OC[C@@H](O)[C@H](O)[C@H]6O)CC[C@@]56C[C@@]46CC[C@]23C)O1 [Free As, Astragaloside IV]	–	poor solubility
